E-selectin induc – E-selectin induction in HUVECs, primary screen, imaging, HUVEC, immunofluorescence imaging, single point | activation, % at 7.58 µM | normalized: neutral wells 0, TNF-alpha wells 100 | AID 686992, 2013 | P16581 | 260,000 compounds, 0.37% hits;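 active = mean E-selectin-positive cell signal at least 10% of the positive control, reached in at least 60% of replicates, without over 20% cell loss; inconclusive = no rule given, readout overlaps actives, possibly toxicity-flagged; inactive = the rest, including those meeting only one limit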
Target sequence (P16581 whole entry, looked up): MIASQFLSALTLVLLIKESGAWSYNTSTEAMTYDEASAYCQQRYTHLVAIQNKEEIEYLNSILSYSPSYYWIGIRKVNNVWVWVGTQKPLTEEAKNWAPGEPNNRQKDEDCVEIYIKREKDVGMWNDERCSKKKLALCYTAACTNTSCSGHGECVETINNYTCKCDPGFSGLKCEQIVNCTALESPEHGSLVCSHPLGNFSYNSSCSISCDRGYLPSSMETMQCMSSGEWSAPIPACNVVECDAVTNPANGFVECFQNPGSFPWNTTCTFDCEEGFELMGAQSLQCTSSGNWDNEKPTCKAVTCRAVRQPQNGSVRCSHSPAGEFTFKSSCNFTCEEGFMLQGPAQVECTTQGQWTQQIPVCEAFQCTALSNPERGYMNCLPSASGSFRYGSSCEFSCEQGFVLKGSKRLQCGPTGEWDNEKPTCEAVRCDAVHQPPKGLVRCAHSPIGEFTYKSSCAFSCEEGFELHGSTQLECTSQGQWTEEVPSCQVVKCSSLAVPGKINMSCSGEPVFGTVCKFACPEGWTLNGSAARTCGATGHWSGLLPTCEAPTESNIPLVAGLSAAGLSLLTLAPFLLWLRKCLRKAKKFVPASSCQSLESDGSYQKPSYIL
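material = human umbilical vein endothelial cells (HUVEC), E-selectin induction | quantity = 3,000 cells/well | medium = EGM-2 growth medium on 0.1% gelatin-coated wells | technique = immunofluorescence imaging | read-out basis = % PE-positive cells | control set = TNF-alpha positive control, DMSO neutral control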
C2C12 statin – suppressors of statin myotoxicity in C2C12 myotubes, primary screen, cell-based, single point, plate reader. rescue of ATP level, % at 7.49 µM. C2C12 myotubes + simvastatin, ATP luminescence, 48 h; scaled: DMSO 0, geranylgeraniol control 100. 330,000 compounds, 0.78% hits;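 active = mean ATP rescue above about 67%, or every replicate alone reaching that limit, limit read from the data, passing the limit was not always enough; inconclusive = no clear call, values can overlap the other calls; inactive = mean under the limit and some replicate under it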;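 note: myotubes were challenged with 10 µM simvastatin during compound exposure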
DENV2 CPE rescue – inhibitors of DENV2 cytopathic effect, primary screen, cell-based, plate reader, single concentration; DENV2-infected cells, cytopathic effect rescue; 350,000 compounds, 1.7% hits; CPE inhibition, % at 9.99 µM; AID 651640, 2012; in the data active = CPE inhibition above about 20%, passing the limit was not always enough; inconclusive = no clear call, values can overlap the other calls; tested in BHK-21 cells
Large screens that a line does not name were inactive. Rows were chosen to be rich in hits. Some 2.2% of all compounds tested hit in one or more screens of this group.

CC(=O)N1[C@H](CO)[C@@H](c2ccc(-c3cccc(F)c3)cc2)[C@H]1CNC(=O)C1CC1	DENV2 CPE rescue 124.2
C=C(C)C(=O)OCCCCCCOc1ccc(C(=O)O)cc1	C2C12 statin 97.0 (no result: E-selectin induc, DENV2 CPE rescue)
C[C@@H]1CN([C@H](C)CO)C(=O)Cc2cc(NS(=O)(=O)c3cn(C)cn3)ccc2O[C@@H]1CN(C)C(=O)NC1CCCCC1	none
Cn1c(N)c(C(=O)COC(=O)c2ccc(F)cc2Cl)c(=O)n(C)c1=O	none
COc1cc2c(N3CCOCC3)cc(O)c(CC(=O)Nc3ccccc3)c2cc1OC	C2C12 statin 115 (no result: E-selectin induc, DENV2 CPE rescue)
CCCCC[C@@H](C)N1C[C@@H](COCc2ccccc2)Oc2cc(N3CC[C@H](N(C)C)C3)ccc2S1(=O)=O	none (no result: C2C12 statin)
CCN1CCN(Cc2ccc(NC(=O)c3ccc(C)c(NC(=O)c4nccnc4N)c3)cc2C(F)(F)F)CC1	DENV2 CPE rescue inconclusive
CO[C@@H]1CN(C)C(=O)c2cc(NC(=O)c3cccc(F)c3)ccc2OC[C@H](C)NC[C@H]1C	none
COc1ccccc1N1CCN(C2CCCN(Cc3c(F)cccc3F)C2)CC1 (centres undefined)	none
CCCCCCn1cc(C(=O)O)c(=O)c2cc(F)c(N3CCN(C)CC3)cc21	none (no result: E-selectin induc, DENV2 CPE rescue)
C[C@@H]1CN([C@H](C)CO)C(=O)c2cc(N(C)C)ccc2O[C@@H](C)CCCCO[C@H]1CN(C)S(=O)(=O)c1ccc(Cl)cc1	none (no result: DENV2 CPE rescue)
CNC[C@@H]1OCCCC[C@@H](C)Oc2ccc(NC(=O)Nc3ccc(F)cc3)cc2C(=O)N([C@@H](C)CO)C[C@@H]1C	none
CCCNC(=O)C[C@@H]1C[C@H]2c3cc(NC(=O)Nc4ccccc4)ccc3O[C@H]2[C@@H](CO)O1	none
O=C(CSC1=Nc2ccccc2C2CC=NN12)NCc1ccco1 (centres undefined)	C2C12 statin 97.7
CCC(=O)N1C[C@@H](O)COC[C@@H]2O[C@H](CC(=O)N3CCCCC3)CC[C@H]21	none
CCCSc1nnc(CSc2nc3ccccc3s2)n1-c1ccccc1	none (no result: E-selectin induc, DENV2 CPE rescue)
Cc1ccc(S(=O)(=O)N(C)C[C@@H]2Oc3c(cccc3N(C)C)C(=O)N([C@H](C)CO)C[C@@H]2C)cc1	none
O=C(NCc1ccc(F)cc1)C1CCC(CNS(=O)(=O)c2cccs2)CC1 (centres undefined)	none
C[C@@H]1CN([C@H](C)CO)C(=O)c2ccccc2-c2ccccc2CO[C@@H]1CN(C)C(=O)Nc1ccccc1C(F)(F)F	none
O=C(NCc1ccc(F)cc1)c1cc(-c2ccccn2)nc2ccc(S(=O)(=O)N3CCOCC3)cc12	DENV2 CPE rescue 31.1
COc1ccc(NC(=O)O[C@H](c2ccc(OCCO)cc2)[C@@H](C)CCO)cc1	none (no result: E-selectin induc, C2C12 statin)
C[C@@H]1CN([C@H](C)CO)C(=O)Cc2cc(NC(=O)Cc3cn(C)c4ccccc34)ccc2O[C@@H]1CN(C)C(=O)Nc1ccc(C(F)(F)F)cc1	none
CN1C(=O)C2(c3ccccc31)C1CCCC=C1C(C#N)=C(N)C2(C#N)C#N (centres undefined)	C2C12 statin 154.9 (no result: E-selectin induc, DENV2 CPE rescue)
N#C[C@H]1[C@H](c2ccc(C#Cc3ccccc3F)cc2)[C@@H](CO)N1C(=O)C1CCCC1	none (no result: C2C12 statin)
C[C@@H]1CN([C@H](C)CO)C(=O)Cc2cc(NC(=O)Cc3cn(C)c4ccccc34)ccc2O[C@@H]1CN(C)Cc1ccccc1	none
CCC(=O)N1CCC2(CC1)Oc1ccc(F)cc1C(=O)C21CC(c2ccc(Cl)cc2)=NO1 (centres undefined)	none
CCc1ccc(Nc2n[n+](-c3ccccc3)c(-c3ccc(SC)cc3)s2)cc1	none
O=C(N[C@@H]1CC[C@@H](CCNS(=O)(=O)c2ccccc2Cl)O[C@H]1CO)c1ccccc1	none
COc1ccc(NC(=O)Nc2ccc3c(c2)C(=O)N([C@H](C)CO)C[C@H](C)[C@@H](CN(C)Cc2ccccc2)O3)cc1	DENV2 CPE rescue 42.8
CC(C)n1c(SCC(=O)Nc2nc3c(s2)CCCC3)nc2c1c(=O)n(C)c(=O)n2C	C2C12 statin 99 (no result: E-selectin induc, DENV2 CPE rescue)
C[C@H]1CN([C@@H](C)CO)C(=O)c2cc(NS(=O)(=O)c3ccc(F)cc3)ccc2O[C@H]1CN(C)C(=O)Nc1ccccc1	DENV2 CPE rescue 27.3
O=S(=O)(NCC[C@@H]1CC[C@@H](NS(=O)(=O)c2ccccc2Cl)[C@@H](CO)O1)c1ccc(F)cc1	none
CN(C)CC(=O)N[C@H]1CC[C@H](CCNC(=O)C2CCCC2)O[C@H]1CO	DENV2 CPE rescue 27
CC(C)NC(=O)N(C)C[C@H]1Oc2ccc(NC(=O)Nc3ccc(C(F)(F)F)cc3)cc2CC(=O)N([C@@H](C)CO)C[C@@H]1C	none
C[C@@H]1CN([C@@H](C)CO)C(=O)c2cc(NC(=O)Nc3cccc4ccccc34)ccc2O[C@H]1CN(C)S(=O)(=O)c1ccccc1	none

Screening results deposited in PubChem by Broad Institute.
